Data on 96 compounds can be found in ChEMBL document CHEMBL4513216, “Probing the Open Global Health Chemical Diversity Library for Multistage-Active Starting Points for Next-Generation Antimalarials” (ACS Infect Dis, 2020).

Molecules are shown by their SMILES.

A short description of this data set: Toxicity liver stage against HepG2, at 10uM. The conditions noted are these: human, HepG2-A16-CD81EGFP cells; read-out: INHIBITION
Set-up: test concentration 10 uM, cell line HepG2-A16-CD81EGFP. The class given is cell-based. The gist of the method:
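Uninfected HepG2-A16-CD81EGFP cells, 3 × 10^3 per well, 1536-well, plated on prespotted compound at 10 μM final, parasite-free screening media added to match infected plates; puromycin 10 μM positive, DMSO 0.5% negative; run in parallel with 48 h PbLuc assay at 37 °C, 5% CO2; viability by CellTiter-Glo luminescence, normalized to controls.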
As for `CCc1cc(O)n2nc(C3CCN(C(=O)c4cccnc4)CC3)cc2n1`, the cytotoxicity at 10 µM was 7.09%.
As for `O=C(c1ccncc1F)N1CCOC(c2cccc(O)c2)C1` (stereo unspecified), the figure is -4.97%; as for `Cc1occc1C(=O)N1CCc2c(CNS(C)(=O)=O)cncc2C1`, 8.68%.
Under `CC(C)c1nc(COc2cccc3c2NC(=O)CO3)cs1` stands 35.8%.
Under `CC(C)c1cc(C(=O)N2CCOCC2CC(=O)c2ccco2)nn1C` (stereo unspecified) stands 5.52%.
As to `Cc1ccsc1CN(CCCO)Cc1nc2ccccc2[nH]1`, the cytotoxicity at 10 µM is -21.3%.
As for `CCc1ccc(CN(C)Cc2nc(-c3cnccn3)no2)nc1`, the figure is 3.57%; as for `CCOC(=O)CNC(=O)c1cc(-c2ccccc2)nc2ncnn12`, -5.75%.
As for `COC(=O)NCC(=O)N(C)CC1Cc2ccccc2CN1C` (stereo unspecified), the figure is -6.24%.
Under `CCNC(=O)Cc1c(C)nc2c(c1C)c(=O)[nH]n2C` stands 2.62%.
Turning to `Cc1ncsc1-c1nnc(C2CCN(Cc3ccccc3F)CC2)o1`, the cytotoxicity at 10 µM was -10.2%.
As for `Fc1cnc(N2C[C@@H]3COC[C@]3(COc3ccccn3)C2)nc1`, the figure is -5.43%.
Under `COc1ccc(-c2c[nH]c([C@@H]3COCCN3)n2)cc1` stands -4.84%; under `CNC(=O)c1cn[nH]c1C1CCCN1C(=O)c1ccccn1` (stereo unspecified), 8.52%; under `O=C(C1CC1)N1CC[C@H](O)[C@@H]1Cc1ccccc1`, 1.93%.
Under `COc1cccc2c1OCC(CNC(=O)CSc1nc(N)n[nH]1)C2` (stereo unspecified) stands 0.712%; under `CCCc1ccc2oc(C(=O)N3CCN(CCC(N)=O)CC3)c(C)c2c1`, 0.424%.
As for `COc1cc2cc(C(=O)N[C@@H](C)C(=O)O)n(C)c2c(OC)c1OC`, the cytotoxicity at 10 µM amounted to 12.5%.
Under `COC(=O)c1ccc(NC(=O)CCc2ccncc2)c(C)c1` stands 7.83%.
As for `Cn1cc(CNC2CCc3c(ccc(=O)n3C)C2)cn1` (stereo unspecified), the figure is -115%; as for `CCC(C)Sc1ncc(-c2c(C#N)c(N)nc3c2COCC3)cn1` (stereo unspecified), 15.1%.
Under `O=C(CCn1ccnc1)N1C[C@@H](O)[C@H](Oc2cccc(F)c2)C1` stands -21.6%; under `CN(C)c1ccc(CNC(=O)Nc2ccc(S(C)(=O)=O)nc2)cc1`, -2.48%.
`CC(C)c1nn(C)c(N(C)C)c1CNCC(O)COc1ccccc1` (stereo unspecified): the cytotoxicity at 10 µM was 0.142%.
Under `Cc1noc(C(C)N2CCN(Cc3ccco3)CC2)n1` (stereo unspecified) stands -3.37%.
Under `CCCn1nnnc1COc1cc(OC)ccc1C(=O)OC` stands -2.04%; under `Cc1noc(C(C)C)c1C(=O)NCCC(=O)N1CCCCC1`, 0.632%.
Under `CC(C)n1c(=O)[nH]c2cn(-c3ccc(F)cc3)c(=O)n21` stands -7.74%.
Regarding `CC(C)c1noc(Cn2ncc3ccccc3c2=O)n1`, the cytotoxicity at 10 µM was -3.69%.
As for `CC(Cc1ccccc1F)C(=O)Nc1ccc(OCCC(N)=O)cc1` (stereo unspecified), the figure is -5.56%; as for `Cc1nc(CN(C)C2CCN(CC(=O)NC3CCOCC3)C2)no1` (stereo unspecified), -7.15%.
Turning to `CCC(CN1CCCC1)NC(=O)C1(c2cccc(F)c2)CC1` (stereo unspecified), the cytotoxicity at 10 µM is -5.72%.
On to `CSCCC(=O)N1CCCN(Cc2cnn(C(C)C)c2)CC1`, for which the cytotoxicity at 10 µM was -25.3%.
Under `COc1cc(OC)cc(C(=O)N(C)Cc2nnc3ccccn23)c1` stands -26.9%; under `O=C(Nc1cc(F)ccc1OCC1CCCO1)c1ccc(O)nc1` (stereo unspecified), -2.91%.
As for `c1cncc(-n2cnnc2CC2CCNCC2)c1`, the figure is -20.1%; as for `CC(C)(C)c1cnc(CN(Cc2cccnc2)CC2CCCO2)o1` (stereo unspecified), 5.82%.
As for `Cc1cnc(N2CCC3(CCCN(c4ccc(C)nn4)C3)C2)nc1` (stereo unspecified), the figure is -20.7%; as for `CN(C)C(=O)CC1CC2(CCN(C(=O)N(C)C)CC2)Oc2ccccc21` (stereo unspecified), -11.5%; as for `N#Cc1ccccc1C(=O)N1C[C@@H](CN2CCCCC2)[C@@H](CO)C1`, -0.165%.
Regarding `COc1cc(NC(=O)NCC2CCCO2)cc(OC)c1` (stereo unspecified), the cytotoxicity at 10 µM was determined as 15.6%.
Consider `N#Cc1cc(F)c(NCCCOCC2CCOC2)c(F)c1` (stereo unspecified), for which the cytotoxicity at 10 µM was 6.43%.
As for `COCCC1(CO)CCCN(C(=O)c2cc(=O)[nH]c(=O)[nH]2)C1` (stereo unspecified), the figure is -5.16%; as for `Cc1cc(CNCC2CCCN(C(=O)OC(C)(C)C)C2)no1` (stereo unspecified), 6.22%.
On to `O=C(Nc1ccccc1)c1ccc(NCc2ccncc2)nn1`, for which the cytotoxicity at 10 µM was -3.17%.
Under `CCOc1ncccc1C(=O)N1CCCC(n2nc(C)cc2C)C1` (stereo unspecified) stands -5.54%.
As for `CC(=O)NCCCNC(=O)Nc1ccccc1-n1nc(C)cc1C`, the figure is 6.57%.
Under `Cn1cc(NC(=O)N2CCCC2c2cccnc2)ccc1=O` (stereo unspecified) stands -3.73%.
For the compound `C[C@@H]1C[C@@H]2CCN(C(=O)c3ccncn3)C[C@H]2O1`, the cytotoxicity at 10 µM was -1.55%.
Turning to `CC(O)CN1CCN(Cc2coc(-c3ccc(Cl)cc3)n2)CC1` (stereo unspecified), the cytotoxicity at 10 µM is -7.42%.
Under `CN(C)C(=O)c1nn(C)c2c1CN(Cc1ccoc1)C2` stands -6.28%.
As for `O=C(c1ccsc1)N1CCC2(CC1)COCCN(Cc1ccncc1)C2`, the figure is -89.6%.
As for `Cc1nc(C)c(C(=O)N2CCCC(c3cnccn3)C2)s1` (stereo unspecified), the figure is -20.6%; as for `O=C1c2cccnc2OC(CN2CCOCC2)CN1CC1CC1` (stereo unspecified), -6.17%.
For `C1CCC(CN2Cc3nnn(CC4CC4)c3C(COCC3CC3)C2)C1` (stereo unspecified), the cytotoxicity at 10 µM stood at 19.7%.
Under `COc1cc(CNC2CCc3nc(C)nn3C2)cc2c1OCO2` (stereo unspecified) stands -11.6%; under `Cc1cc(NC(=O)CN(CC(C)O)c2ccccc2)on1` (stereo unspecified), -2.15%; under `CC1=C(C(=O)NCCc2n[nH]c3c2CCCC3)C(C)NC(=O)N1` (stereo unspecified), -3.51%.
As for `CCOc1ccc(C(=O)N(C)Cc2nccn2CC(F)(F)F)cc1`, the figure is -0.296%; as for `CCC(CO)N(C/C(C)=C/c1ccco1)Cc1ccco1` (stereo unspecified), -3.41%.
For `CCc1nc(C)c(C(=O)N2CCCN(Cc3cnn(C)c3)CC2)s1`, the cytotoxicity at 10 µM was -2.41%.
For `CC(C)c1nc(C2CCCN(C(=O)c3nccn4ccnc34)C2)no1` (stereo unspecified), the cytotoxicity at 10 µM was -12.7%.
As for `CO[C@@H]1CN(c2ccccc2)S(=O)(=O)[C@@]12CCN(Cc1ccccc1)C2`, the figure is 3.51%; as for `Fc1cccc(N2CCCC3(C2)CN(c2ncccn2)CCO3)c1` (stereo unspecified), 17.4%; as for `CCC(C)c1ccc(NC(=O)C2CCN(C(=O)COC)CC2)cc1` (stereo unspecified), -3.16%.
Under `Cc1nc2c(c(C)c1CC(=O)Nc1ccccc1F)c(=O)[nH]n2C` stands 0.177%; under `COc1ccccc1Oc1ncccc1CNC(=O)CN1CCCC1=O`, -4.72%; under `CSc1nccc(NCc2cc3n(n2)CCCN(C(=O)C2CCC2)C3)n1`, -118%.
Under `Cn1cc(C(=O)CC2CCCN2C(=O)c2ccc(Cl)cn2)cn1` (stereo unspecified) stands -9.23%.
`O=S1(=O)C[C@@H]2[C@H](C1)N(Cc1cccc(O)c1)CCN2CC1CC1`: the cytotoxicity at 10 µM came to 1.79%.
As for `CC(NC(=O)CCc1nc(C(C)(C)C)no1)c1nnc2n1CCC2` (stereo unspecified), the figure is 12%.
For the compound `CN(Cc1cc(-c2ccncc2)no1)Cc1nccn1C`, the cytotoxicity at 10 µM turned out to be 0.884%.
Under `CC(=O)N1CCC2(CCN(CC3CCOC3)C2)CC1` (stereo unspecified) stands -95%; under `O=C(Cc1ccccc1F)N1CCC[C@@H]1Cn1c(=O)oc2ccccc21`, 2.69%.
Under `Cc1nn(C)c(C)c1-c1cnc(C2CCCN(S(C)(=O)=O)C2)cn1` (stereo unspecified) stands -11.3%; under `O=C(c1cc(C2CCCCC2)no1)N1C[C@H]2CC(O)C[C@H]2C1` (stereo partly specified), -3.89%; under `Cc1cnc(C(=O)N2CCCCC2c2[nH]ncc2S(C)(=O)=O)cn1` (stereo unspecified), 2.12%.
As for `CC(C)(O)CN1CCN(C(=O)c2cnn(-c3ccccc3F)c2)CC1`, the figure is -3.8%; as for `CSCC(C)(O)CNC(=O)c1ccc(F)cc1Cl` (stereo unspecified), -2.79%; as for `Cc1nc(CN2CC[C@@H](OCC3CC3)[C@@H]2Cc2cccnc2)cs1`, -4.38%.
On to `Cc1ccncc1C(=O)N1C[C@H]2CN(CC3CCC3)C[C@@]2(C(=O)O)C1`, for which the cytotoxicity at 10 µM was -5.73%.
Turning to `CCNC(=O)Cc1n[nH]c(-c2cncc(Br)c2)n1`, the cytotoxicity at 10 µM was 1.2%.
Consider `CN1CCc2nc(C3CCCN(C(=O)CC(C)(C)C)C3)ncc2C1` (stereo unspecified), for which the cytotoxicity at 10 µM is -10.3%.
For the compound `Cc1cccc(N2N=C(C(=O)NC(C)Cn3cccn3)CCC2=O)c1` (stereo unspecified), the cytotoxicity at 10 µM was 0.479%.
Under `O=C(Cc1cccs1)NCCNc1nccc(C(F)(F)F)n1` stands 10.9%.
As for `O=S(=O)(c1cccc(F)c1)N1CC[C@H]2[C@H]1CCN2c1ncccn1`, the figure is -4.35%; as for `CCc1ccc(C2COCCN2C(=O)Nc2ccc(C(N)=O)c(Cl)c2)o1` (stereo unspecified), 2.42%; as for `N#Cc1cccc(CN2CCC3(CC(C(=O)NCC4CC4)=NO3)C2)c1` (stereo unspecified), 8.73%.
Under `O=C(c1ccncn1)N1CCO[C@H]2[C@@H](OCc3cccnc3)CC[C@@H]21` stands -7.69%.
Consider `O=C(Nc1ccccc1OC1CCOC1)c1ccon1` (stereo unspecified), for which the cytotoxicity at 10 µM was -0.238%.
As for `CCN(CC)c1ccc(CNC(=O)c2ccccn2)cn1`, the figure is 10.8%; as for `Cc1ncsc1C(=O)NC1CCN(CC(=O)N(C)C(C)(C)C#N)CC1`, -3.88%.
As for `Cc1cnc(N2C(=O)CSC2c2ccccc2)s1` (stereo unspecified), the figure is -1.14%; as for `CN(CC(=O)NC1(C)CCS(=O)(=O)C1)Cc1ccc(F)c(F)c1` (stereo unspecified), -1.55%.
For `O=C(CC1CCCCC1)N1CCOCC1CO` (stereo unspecified), the cytotoxicity at 10 µM was -0.779%.
`COc1cc(CNCc2ccnc(N3CCOCC3)c2)cc(Cl)c1OC`: the cytotoxicity at 10 µM was -8.7%.
